Screening results from PubChem BioAssay.
Myeloid diff MLP – myeloid differentiation induction. ER-HoxA9 myeloid progenitors, lysozyme-GFP differentiation, flow cytometry. calls only at 10 µM. hit rate 1% among 360,000;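 active = normalized GFP-positive differentiation at or above the plate's own cutoff, the solvent-only control mean plus 3 SD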;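 also: cells exposed to compound for four days before flow analysis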
TPT1 inh – C. albicans TPT1 enzyme inhibition | recombinant caTPT1, FP RNA substrate dephosphorylation | inhibition, % at 5 µM | hit rate 0.81% among 300,000;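 active = inhibition above the mean of all tested compounds plus 3 SD, set per screening campaign, cut at about 24% in these data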
Rpn11 inh – inhibitors of human proteasome Rpn11 | O00487 | human 26S proteasome, Ub4-pepOG fluorescence polarization; 20S core pre-blocked with epoxomicin | inhibition, % at 20 µM | hit rate 0.59% among 360,000 | AID 588493;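 active = inhibition at 20 µM, scaled to each plate's controls, above about 33%, limit read from the data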
HNF4A DNA FP – change in binding of human HNF4 alpha to DNA; hit rate 0.3% among 360,000; AID 1224865; HNF4a-FITC DNA binding, fluorescence polarization, 1 h; activity change, % at 10 µM; P41235; in the data active = activity change above about 30%, passing the limit was not always enough
CSN inh – blocks human CSN-mediated cullin deneddylation; AID 651999; Q92905; inhibition, % at 12.5 µM; hit rate 0.38% among 360,000; Purified CSN, SCF-Nedd8-OG deneddylation, fluorescence polarization;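 active = pattern-corrected inhibition above about 35%, with an unprinted fluorescence ratio check between 0.5 and 1.5, limit read from the data, passing the limit was not always enough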
Target sequence (Q92905 whole entry, looked up, one chain of several): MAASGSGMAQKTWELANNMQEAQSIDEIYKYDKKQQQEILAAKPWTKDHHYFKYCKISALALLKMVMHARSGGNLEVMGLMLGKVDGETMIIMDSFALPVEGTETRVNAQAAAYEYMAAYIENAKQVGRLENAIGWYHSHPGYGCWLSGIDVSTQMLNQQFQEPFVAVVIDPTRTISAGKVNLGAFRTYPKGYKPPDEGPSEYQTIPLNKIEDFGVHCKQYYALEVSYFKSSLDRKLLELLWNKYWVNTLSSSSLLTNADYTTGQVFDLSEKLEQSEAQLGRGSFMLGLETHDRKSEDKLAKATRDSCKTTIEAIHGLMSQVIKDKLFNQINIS
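assay system = purified human Csn5 enzyme expressed in HEK293T cells | amount = 0.24 nM enzyme | buffer or medium = Tris/NaCl/DTT buffer, pH 7.5 | reagent = 10 nM SCFSkp2-Nedd8OG | compound = one concentration, 12.5 µM, 0.25% DMSO | times = 90 min reaction at room temperature | signal = FP | read-out basis = % inhibition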
A number is an active result; i = inactive; ? = inconclusive; nt = no result given; + = active, no number. Most compounds without a hit are left out; they make up all but 2.3% or so of the library.

SMILES | Myeloid diff MLP | TPT1 inh | Rpn11 inh | HNF4A DNA FP | CSN inh
Cc1ccc(S(=O)(=O)N2C[C@H]3C(=O)C[C@@H](c4ccccc4)N(S(C)(=O)=O)[C@H]3C[C@H]2c2ccccc2)cc1 | i | nt | i | i | i
Cc1cc(C(=O)COC(=O)c2cc(Cl)c(O)c(Cl)c2)c(C)n1C | i | nt | i | i | 42
O=c1/c(=C\c2cccnc2)sc2nc3ccccc3n12 | i | nt | i | i | i
CN1c2ccccc2Oc2nnc(Cl)cc21 | i | i | i | i | i
CCOC(=O)Nc1cccc2c1-c1ccc([N+](=O)[O-])cc1C2=O | i | nt | i | i | i
CCN(C(=O)C1CCN(S(=O)(=O)c2ccc3c(c2)oc(=O)n3C)CC1)c1cccc(C)c1 | + | i | i | i | i
COc1ccc([C@@]2(C(C)C)ON(c3ccccc3C(F)(F)F)C2=O)cc1 | i | nt | i | i | i
CCN(CC)CCOC(=O)c1ccc(NC(=O)CCCN2C(=O)S/C(=C/c3ccc(OC)cc3)C2=S)cc1 | i | i | 68 | i | i
Cc1ccc(C(=O)NC(=S)NNC(=O)COc2ccccc2C)cc1 | i | i | i | 27 | i
Cc1ccc(C)c(N2CCN(C(=O)c3ccc(CSc4nc5ccncc5[nH]4)cc3)CC2)c1 | + | i | i | i | i
Cc1cccn2c(=O)c3cc(C(N)=S)c(=N)n(CCCOC(C)C)c3nc12 | + | i | i | i | i
O=c1c2ccc(F)cc2sn1-c1ccccc1 | i | nt | i | 29 | i
CC1=NN(c2ccc(Cl)c(C(=O)O)c2)C(=O)/C1=C\c1ccc(-c2ccc(C(=O)O)cc2)o1 | i | nt | i | i | i
COc1cccc(OCCSc2nnc3sc4ccccc4n23)c1 | i | i | i | i | i
CS(=O)(=O)c1nc2c(cc1C#N)CCCC2 | i | i | i | i | i
O=C(N[C@H]1CC[C@H](CCNC(=O)C2CC2)O[C@@H]1CO)c1ccccn1 | i | nt | nt | i | i
CN1C[C@H]2CON(C)[C@H]2C[C@H]1c1cccc(-c2ccccc2)c1 | i | nt | i | i | i
CC1CCc2nc(N)c(C#N)c(-c3ccncc3)c2C1 (stereo unspecified) | + | i | i | i | i
O=C(Nc1cccc(OC(F)(F)F)c1)C1Cc2c(-c3cccc(F)c3)ccnc2O1 (stereo unspecified) | i | nt | i | i | i
CC[C@H](C)C(N)c1cn([C@@H](CC(N)=O)C(=O)N2CCNCC2)nn1 (stereo partly specified) | i | i | i | i | i
COc1ccc2[nH]c(=O)c(CN(C(=O)C(C)C)c3ccccc3OC)cc2c1 | + | i | i | i | i
Cc1c(N=C/C=C/c2ccccc2)c(=O)n(-c2ccccc2)n1C | i | i | i | i | i
O=C(Nc1nc(-c2cccs2)cs1)c1cccc(S(=O)(=O)N2CCCCCC2)c1 | + | i | i | i | i
O=C(O)c1ccc(CNC(=O)c2ccc3c(c2)OCCO3)cc1 | ? | i | i | i | i
C[C@@H]1CN([C@@H](C)CO)C(=O)c2ccccc2-c2ccccc2CO[C@@H]1CN(C)S(=O)(=O)c1ccc(C(F)(F)F)cc1 | i | nt | i | i | i
SMILES | Myeloid diff MLP | TPT1 inh | Rpn11 inh | HNF4A DNA FP | CSN inh
O=C(Nc1ccccc1C(=O)NCc1cccnc1)c1ccc(Cl)cc1Cl | i | i | i | i | i
CCCCCCC(C)n1cc(C(C)=O)c(=O)[nH]c1=O (stereo unspecified) | i | i | i | i | 50
CC(Sc1nc(-c2ccccc2)cc(C(F)(F)F)n1)C(=O)Nc1sc2c(c1C#N)CCC2 (stereo unspecified) | i | i | i | i | i
COc1ccc([C@@H]2CC(=O)[C@@H]3CN(S(=O)(=O)c4ccc(C)cc4)[C@H](c4ccccc4)C[C@@H]3N2S(=O)(=O)c2ccccc2)cc1 | i | nt | i | i | i
O=C(NCc1ccc(F)cc1)c1cccc2c1C(=O)c1ccc(N3CCC(Cc4ccccc4)CC3)cc1S2(=O)=O | + | nt | i | i | i
Cc1ccc(OC2CCN(C(=O)[C@H]3O[C@@H](n4ccc(N)nc4=O)[C@H](O)[C@@H]3O)CC2)cc1 | i | nt | i | i | i
COc1ccccc1NS(=O)(=O)c1cccc(-n2c(O)c(C=Nc3ccccc3C(=O)O)c3ccccc3c2=O)c1 | i | i | i | i | i
Cc1cc(C)n(/N=C/c2c[nH]c3ccccc23)c(=O)c1C#N | i | i | i | i | i
CCOC(=O)c1c(C)[nH]c(C(=O)/C(C#N)=C/c2ccc(OCC)cc2)c1C | + | i | i | i | i
O=C(O)CN1C(=O)/C(=C\c2ccccc2OCc2ccccc2)SC1=S | i | nt | i | i | i
CC1CC2C3CCC4=CC(=O)C=CC4(C)C3(F)C(O)CC2(C)C1(O)C(=O)CO (stereo unspecified) | i | i | i | nt | i
COc1ccc(F)cc1C(=O)C1CCCN(C(=O)C2=C(C)OCCO2)C1 (stereo unspecified) | + | i | i | i | i
CC(C)CN1CCN(C(=O)COC(=O)c2ccc(S(C)(=O)=O)c([N+](=O)[O-])c2)CC1 | + | nt | i | i | i
CC(C)N1CCc2c(sc(NC(=O)c3ccco3)c2C(N)=O)C1 | + | i | i | i | i
Cc1ccc(N2CCN(c3ccc(C)cc3)C(CC(=O)O)C2=O)cc1 (stereo unspecified) | + | i | i | i | i
O=C(NCc1ccc(F)cc1)c1cccc2c1C(=O)c1ccc(N3CCC(N4CCCCC4)CC3)cc1S2(=O)=O | + | nt | nt | i | 44.8
Cc1ccc(N2C3=C(C(=O)CC(C)(C)C3)C(c3cn(C)nc3C)C3=C2CC(C)(C)CC3=O)cc1 | + | i | i | i | i
COc1ccc(C2=NN(S(C)(=O)=O)C(c3cccs3)C2)cc1 (stereo unspecified) | i | i | i | i | i
COC(=O)c1c(NC(=O)c2ccco2)sc2c1CCC2 | i | i | i | 64 | i
O=C(O)C(=O)/C(=C\c1ccccc1)c1ccc2ccccc2n1 | i | 30 | i | i | i
CCOC(=O)c1ccc(NC(=O)Nc2ccn(C)n2)cc1 | + | i | i | i | i
O=C(Cn1cnnn1)OCC(=O)c1ccc(Cl)s1 | + | i | i | i | i
COCCOC(=O)N1CCCCC1c1cc(C(=O)Nc2cccc3c2CCCC3)no1 (stereo unspecified) | i | nt | i | i | i
CC(=O)N1CCC(C(=O)N2c3ccccc3N=C(c3ccc4c(c3)OCO4)C2C(=O)Nc2c(C)cccc2C)CC1 (stereo unspecified) | i | nt | nt | i | i
CN(C)S(=O)(=O)c1ccc(N=Cc2c(C(F)(F)F)[nH]n(C)c2=O)cc1 | + | i | i | i | i
Cn1c2ccccc2c(=O)c2ccc(NCCc3cccs3)cc21 | + | nt | i | i | i
COc1ccc(/C=C2\SC(=S)N(CCC(=O)N3CCCCC3)C2=O)cc1 | + | i | i | i | i
Cc1ccc(NC(=O)c2ccc(-c3nn(C)c(=O)c4ccccc34)cc2)cc1 | + | i | i | i | i
CCCCNC(=O)c1cc2c(=O)n3cccc(C)c3nc2n(Cc2ccccc2)c1=N | + | i | i | i | i
O=C(NC(=S)Nc1ccc(Cl)cc1)c1ccccc1 | i | i | i | i | i
